Test results as given in ChEMBL document CHEMBL1221285, “Inhibition of interleukin-1beta converting enzyme (ICE or caspase 1) by aspartyl acyloxyalkyl ketones and aspartyl amidooxyalkyl ketones” (Bioorg Med Chem Lett, 2010).

Biological target: T1, Caspase-1 (Homo sapiens, UniProt P29466)
T1 sequence (P29466 whole entry): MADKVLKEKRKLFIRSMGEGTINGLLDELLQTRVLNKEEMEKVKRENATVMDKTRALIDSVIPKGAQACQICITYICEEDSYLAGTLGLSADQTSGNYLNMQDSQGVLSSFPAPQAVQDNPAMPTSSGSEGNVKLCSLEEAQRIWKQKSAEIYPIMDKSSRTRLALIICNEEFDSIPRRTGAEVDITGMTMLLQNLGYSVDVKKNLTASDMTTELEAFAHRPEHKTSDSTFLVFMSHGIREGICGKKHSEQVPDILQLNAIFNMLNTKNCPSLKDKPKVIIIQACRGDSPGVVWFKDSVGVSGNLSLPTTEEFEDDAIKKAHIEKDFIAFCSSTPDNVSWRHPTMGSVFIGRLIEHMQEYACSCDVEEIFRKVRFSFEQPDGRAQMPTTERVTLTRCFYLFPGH
Test: Inhibition of ICE
How it was run: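 Recombinant ICE; inhibition followed by fluorescence. Ki reported as the geometric mean of two or more experiments.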

In order of falling Ki:
1. O=C(O)C[C@H](NC(=O)OCc1ccccc1)C(=O)CONC(=O)CCc1cccc2ccccc12  298000 nM
2. O=C(O)C[C@H](NC(=O)OCc1ccccc1)C(=O)COCCCCCc1ccccc1  119000 nM
3. O=C(O)C[C@H](NC(=O)OCc1ccccc1)C(=O)CONC(=O)Cc1cccc2ccccc12  84000 nM
4. O=C(O)C[C@H](NC(=O)OCc1ccccc1)C(=O)CONC(=O)Cc1ccccc1  66500 nM
5. O=C(O)C[C@H](NC(=O)OCc1ccccc1)C(=O)CONC(=O)CCc1ccccc1  27500 nM
6. O=C(O)C[C@H](NC(=O)OCc1ccccc1)C(=O)CONC(=O)c1ccccc1  21000 nM
7. O=C(O)C[C@H](NC(=O)OCc1ccccc1)C(=O)CON1C(=O)C[C@@H]2CCCC[C@H]21  17500 nM
8. O=C(O)C[C@H](NC(=O)OCc1ccccc1)C(=O)COC(=O)CCCc1ccccc1  16000 nM
9. COC(=O)C[C@H]1CCC[C@H]2CC(=O)N(OCC(=O)[C@H](CC(=O)O)NC(=O)OCc3ccccc3)[C@@H]12  15000 nM
10. O=C(O)C[C@H](NC(=O)OCc1ccccc1)C(=O)CON1Cc2ccccc2C1=O  14000 nM
11. O=C(O)C[C@H](NC(=O)OCc1ccccc1)C(=O)CON1C(=O)C[C@@H]2CCCC[C@@H]21  9200 nM
12. Cc1cccc2cccc(CC(=O)OCC(=O)[C@H](CC(=O)O)NC(=O)OCc3ccccc3)c12  8500 nM
13. O=C(O)C[C@H](NC(=O)OCc1ccccc1)C(=O)COC(=O)Cc1ccccc1  8300 nM
14. O=C(O)C[C@H](NC(=O)OCc1ccccc1)C(=O)CON1C(=O)Cc2ccccc21  6770 nM
15. O=C(O)C[C@H](NC(=O)OCc1ccccc1)C(=O)COC(=O)CCc1ccc2ccccc2c1  6000 nM
16. O=C(O)C[C@H](NC(=O)OCc1ccccc1)C(=O)COC(=O)CNc1ccccc1  5600 nM
17. O=C(O)C[C@H](NC(=O)OCc1ccccc1)C(=O)COC(=O)CCc1ccccc1  4500 nM
18. Cc1ccc2ccccc2c1CC(=O)OCC(=O)[C@H](CC(=O)O)NC(=O)OCc1ccccc1  4400 nM
19. O=C(O)C[C@H](NC(=O)OCc1ccccc1)C(=O)COC(=O)Cc1cccc2scnc12  2600 nM
20. Cc1cccc2c(CC(=O)OCC(=O)[C@H](CC(=O)O)NC(=O)OCc3ccccc3)cccc12  2000 nM
21. O=C(O)C[C@H](NC(=O)OCc1ccccc1)C(=O)COC(=O)COc1ccccc1  1700 nM
22. O=C(O)C[C@H](NC(=O)OCc1ccccc1)C(=O)CON1C(=O)C2C3C=CC(O3)C2C1=O (stereo partly specified)  1500 nM
23. O=C(O)C[C@H](NC(=O)OCc1ccccc1)C(=O)COC(=O)Cc1ccc2ccccc2c1  1300 nM
24. Cc1ccc(CC(=O)OCC(=O)[C@H](CC(=O)O)NC(=O)OCc2ccccc2)c2ccccc12  1300 nM
25. O=C(O)C[C@H](NC(=O)OCc1ccccc1)C(=O)COC(=O)Cc1csc2ccccc12  1200 nM
26. O=C(O)C[C@H](NC(=O)OCc1ccccc1)C(=O)COC(=O)CC(c1ccccc1)c1ccccn1 (stereo partly specified)  1100 nM
27. O=C(O)C[C@H](NC(=O)OCc1ccccc1)C(=O)COC(=O)CSc1ccccc1  1100 nM
28. O=C(O)C[C@H](NC(=O)OCc1ccccc1)C(=O)COC(=O)COc1cccc2ccccc12  1000 nM
29. CC(C(=O)OCC(=O)[C@H](CC(=O)O)NC(=O)OCc1ccccc1)c1cccc2ccccc12 (stereo partly specified)  1000 nM
30. O=C(O)C[C@H](NC(=O)OCc1ccccc1)C(=O)COC(=O)Cc1coc2ccccc12  800 nM
31. O=C(O)C[C@H](NC(=O)OCc1ccccc1)C(=O)COC(=O)CC(c1ccccc1)c1ccccc1  800 nM
32. O=C(O)C[C@H](NC(=O)OCc1ccccc1)C(=O)COC(=O)Cc1c[nH]c2ccccc12  600 nM
33. O=C(O)C[C@H](NC(=O)OCc1ccccc1)C(=O)COC(=O)Cc1cccc2ccccc12  500 nM
34. CC(C)[C@H](NC(=O)OCc1ccccc1)C(=O)N[C@@H](C)C(=O)N[C@@H](CC(=O)O)C(=O)CCCCCc1ccccc1  134 nM
35. COC(=O)C[C@H]1CCC[C@H]2CC(=O)N(OCC(=O)[C@H](CC(=O)O)NC(=O)[C@H](C)NC(=O)[C@@H](NC(=O)OCc3ccccc3)C(C)C)[C@@H]12  7 nM
36. CC(C)[C@H](NC(=O)OCc1ccccc1)C(=O)N[C@@H](C)C(=O)N[C@@H](CC(=O)O)C(=O)COC(=O)Cc1cccc2ccccc12  3 nM
37. CC(C)[C@H](NC(=O)OCc1ccccc1)C(=O)N[C@@H](C)C(=O)N[C@@H](CC(=O)O)C(=O)COC(=O)C(Cc1ccccc1)Cc1ccccc1  2 nM
38. CC(C)[C@H](NC(=O)OCc1ccccc1)C(=O)N[C@@H](C)C(=O)N[C@@H](CC(=O)O)C(=O)CON1C(=O)Cc2ccccc21  2 nM
39. CC(C)[C@H](NC(=O)OCc1ccccc1)C(=O)N[C@@H](C)C(=O)N[C@@H](CC(=O)O)C(=O)COC(=O)CC(c1ccccc1)c1ccccc1  1 nM
40. CC(C)[C@H](NC(=O)OCc1ccccc1)C(=O)N[C@@H](C)C(=O)N[C@@H](CC(=O)O)C(=O)CON1C(=O)C[C@@H]2CCCC[C@@H]21  1 nM

In order of rising IC50:
1. CC(C)[C@H](NC(=O)OCc1ccccc1)C(=O)N[C@@H](C)C(=O)N[C@@H](CC(=O)O)C(=O)COC(=O)Cc1cccc2ccccc12  2 nM
2. CC(C)[C@H](NC(=O)OCc1ccccc1)C(=O)N[C@@H](C)C(=O)N[C@@H](CC(=O)O)C(=O)COC(=O)C(Cc1ccccc1)Cc1ccccc1  3 nM
3. CC(C)[C@H](NC(=O)OCc1ccccc1)C(=O)N[C@@H](C)C(=O)N[C@@H](CC(=O)O)C(=O)CON1C(=O)C[C@@H]2CCCC[C@@H]21  3 nM
4. CC(C)[C@H](NC(=O)OCc1ccccc1)C(=O)N[C@@H](C)C(=O)N[C@@H](CC(=O)O)C(=O)CON1C(=O)Cc2ccccc21  3 nM
5. CC(C)[C@H](NC(=O)OCc1ccccc1)C(=O)N[C@@H](C)C(=O)N[C@@H](CC(=O)O)C(=O)COC(=O)CC(c1ccccc1)c1ccccc1  5 nM
6. COC(=O)C[C@H]1CCC[C@H]2CC(=O)N(OCC(=O)[C@H](CC(=O)O)NC(=O)[C@H](C)NC(=O)[C@@H](NC(=O)OCc3ccccc3)C(C)C)[C@@H]12  26 nM
7. CC(=O)N[C@@H](Cc1ccc(O)cc1)C(=O)N[C@H](C(=O)N[C@@H](C)C(=O)N[C@@H](CC(=O)O)C(=O)CCCCCc1ccccc1)C(C)C  78 nM
8. CC(C)[C@H](NC(=O)OCc1ccccc1)C(=O)N[C@@H](C)C(=O)N[C@@H](CC(=O)O)C(=O)CCCCCc1ccccc1  976 nM

Biological target: T2, Caspase-1 (Homo sapiens) (UniProt P29466)
T2 sequence (whole entry): T1 sequence (P29466 whole entry)
Test: Inhibition of ICE in human PBMC
How it was run: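 Human PBMC isolated from heparinized blood over Ficoll, washed three times in PBS, then held in RPMI 1640 with glutamine, penicillin, streptomycin and 2% human AB serum at 10^6 cells per well. Cells were stimulated overnight with LPS 10 ng/mL with or without inhibitor. Mature IL-1b in the medium was measured by ELISA. IC50 is the concentration reducing IL-1b by 50%.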

In order of falling IC50:
1. CC(C)[C@H](NC(=O)OCc1ccccc1)C(=O)N[C@@H](C)C(=O)N[C@@H](CC(=O)O)C(=O)CCCCCc1ccccc1  4900 nM
2. COC(=O)C[C@H]1CCC[C@H]2CC(=O)N(OCC(=O)[C@H](CC(=O)O)NC(=O)[C@H](C)NC(=O)[C@@H](NC(=O)OCc3ccccc3)C(C)C)[C@@H]12  4800 nM
3. CC(C)[C@H](NC(=O)OCc1ccccc1)C(=O)N[C@@H](C)C(=O)N[C@@H](CC(=O)O)C(=O)COC(=O)CC(c1ccccc1)c1ccccc1  4300 nM
4. CC(C)[C@H](NC(=O)OCc1ccccc1)C(=O)N[C@@H](C)C(=O)N[C@@H](CC(=O)O)C(=O)CON1C(=O)Cc2ccccc21  3000 nM
5. CC(C)[C@H](NC(=O)OCc1ccccc1)C(=O)N[C@@H](C)C(=O)N[C@@H](CC(=O)O)C(=O)CON1C(=O)C[C@@H]2CCCC[C@@H]21  2400 nM
6. CC(C)[C@H](NC(=O)OCc1ccccc1)C(=O)N[C@@H](C)C(=O)N[C@@H](CC(=O)O)C(=O)COC(=O)C(Cc1ccccc1)Cc1ccccc1  1400 nM
7. CC(=O)N[C@@H](Cc1ccc(O)cc1)C(=O)N[C@H](C(=O)N[C@@H](C)C(=O)N[C@@H](CC(=O)O)C(=O)CCCCCc1ccccc1)C(C)C  900 nM
8. CC(C)[C@H](NC(=O)OCc1ccccc1)C(=O)N[C@@H](C)C(=O)N[C@@H](CC(=O)O)C(=O)COC(=O)Cc1cccc2ccccc12  600 nM
